{"data": "Published values of several laboratories", "cell line": "MDA-MB-231", "observed": "cell growth or viability", "note": "Compare with care: the assays were run in different laboratories. pEC50, pIC50: −log10 of the molar value."}
{"Compound": "COc1ccc(-c2nc3ccc(C)cc3[nH]2)cc1O", "method": "MTT", "time": "48 h", "endpoint": "pIC50", "result": 4.26}
{"Compound": "CC/C(=C(\\c1ccccc1)c1ccc(OCCN(C)C)cc1)c1ccccc1", "method": "ATP luminescence", "time": "72 h", "endpoint": "EC90", "result": "33.4 µM"}
{"Compound": "COc1cc2c(cc1OS(N)(=O)=O)CCN(Cc1cccc([N+](=O)[O-])c1)C2", "method": "WST-1", "time": "96 h", "endpoint": "GI50", "result": "1.91 µM"}
{"Compound": "CCOC(=O)C(C(C)=O)=C1Sc2nc3ccc(S(=O)(=O)N4CCCC4)cc3nc2S1", "method": "MTT", "concentration": "50 µM", "time": "24 h", "endpoint": "viability", "result": "8.1%"}
{"Compound": "CCOc1cc(CN2CCc3cc(OS(N)(=O)=O)c(OC)cc3C2)cc(OCC)c1OCC", "method": "WST-1", "time": "96 h", "endpoint": "GI50", "result": "4.4 µM"}
{"Compound": "COc1cc2c(cc1OS(N)(=O)=O)CCN(Cc1cccc(O)c1)C2", "method": "WST-1", "time": "96 h", "endpoint": "GI50", "result": "41 µM"}
{"Compound": "COc1cccc2c1C(=O)c1c(O)c3c(c(O)c1C2=O)C[C@@](O)(C(=O)CO)C[C@@H]3O[C@H]1C[C@H](N)[C@H](O)[C@H](C)O1", "method": "MTT", "concentration": "100 µM", "time": "24 h", "endpoint": "viability", "result": "4.1%"}
{"Compound": "COc1cc2c(cc1O)CCN(Cc1cc(Cl)c(OC)c(OC)c1)C2", "method": "WST-1", "time": "96 h", "endpoint": "GI50", "result": "0.4 µM"}
{"Compound": "COc1ccc(-c2cn(-c3cc(=O)oc4ccc(Br)cc34)nn2)cc1", "method": "imaging", "time": "72 h", "endpoint": "CC50", "result": "10.7 µM"}
{"Compound": "COc1cc2c(cc1OS(N)(=O)=O)CCN(Cc1cccc(NC(C)=O)c1)C2", "method": "WST-1", "time": "96 h", "endpoint": "GI50", "result": "> 100 µM"}
{"Compound": "COc1ccc(-c2nc3ccc(C)cc3[nH]2)cc1OC", "method": "MTT", "time": "48 h", "endpoint": "pIC50", "result": 4.28}
{"Compound": "CCOc1cc(CN2CCc3cc(O)c(OC)cc3C2)cc(OCC)c1OCC", "method": "WST-1", "time": "96 h", "endpoint": "GI50", "result": "> 100 µM"}
{"Compound": "Cc1ccc2nc(-c3ccc(Cl)c(Cl)c3)[nH]c2c1", "method": "MTT", "time": "48 h", "endpoint": "pIC50", "result": 4.22}
{"Compound": "O=C(c1cc(Cc2n[nH]c(=O)c3ccccc23)ccc1F)N1CCN(C(=O)C2CC2)CC1", "method": "ATP luminescence", "time": "7 days", "endpoint": "pEC50", "result": "~5.30"}
{"Compound": "COc1cc2c(cc1OS(N)(=O)=O)CCN(Cc1cccc(OC)c1OC)C2", "method": "WST-1", "time": "96 h", "endpoint": "GI50", "result": "0.888 µM"}
{"Compound": "c1ccc2[nH]c(-c3ccncc3)nc2c1", "method": "MTT", "time": "48 h", "endpoint": "pIC50", "result": "< 4.00"}
{"Compound": "CCOc1cccc(CN2CCc3cc(OS(N)(=O)=O)c(OC)cc3C2)c1", "method": "WST-1", "time": "96 h", "endpoint": "GI50", "result": "0.65 µM"}
{"Compound": "COc1cccc(-c2nc3ccc(C)cc3[nH]2)c1", "method": "MTT", "time": "48 h", "endpoint": "pIC50", "result": 4.81}
{"Compound": "CCOc1cccc(CN2CCc3cc(O)c(OC)cc3C2)c1", "method": "WST-1", "time": "96 h", "endpoint": "GI50", "result": "> 100 µM"}
{"Compound": "N#CC(C(=O)Nc1cccc(C(F)(F)F)c1)=C1Sc2nc3ccc(S(=O)(=O)N4CCCC4)cc3nc2S1", "method": "MTT", "concentration": "100 µM", "time": "24 h", "endpoint": "viability", "result": "12.9%"}
{"Compound": "C[C@]12CC[C@@H]3c4ccc(O)cc4CC[C@H]3[C@@H]1CC[C@@H]2O", "method": "ATP luminescence", "time": "72 h", "endpoint": "EC90", "result": "40.1 µM"}
{"Compound": "C[C@]1(c2nc3c(C(N)=O)cccc3[nH]2)CCCN1", "method": "ATP luminescence", "time": "7 days", "endpoint": "pEC50", "result": "< 5.00"}
{"Compound": "C=CCn1c(-c2ccc(OC)c(OC)c2)nc2ccccc21", "method": "MTT", "endpoint": "pIC50", "result": 4.51}
{"Compound": "COc1cc2c(cc1O)CCN(Cc1cccc(NC(C)=O)c1)C2", "method": "WST-1", "time": "96 h", "endpoint": "GI50", "result": "> 100 µM"}
{"Compound": "Clc1ccc(-c2nc3ccccc3[nH]2)c(Cl)c1", "method": "MTT", "time": "48 h", "endpoint": "pIC50", "result": 4.28}
{"Compound": "COc1cc2c(cc1OS(N)(=O)=O)CCN(Cc1cccc(OS(N)(=O)=O)c1)C2", "method": "WST-1", "time": "96 h", "endpoint": "GI50", "result": "34.9 µM"}
{"Compound": "COc1cccc(-c2nc3ccccc3n2Cc2ccccc2)c1", "method": "MTT", "endpoint": "pIC50", "result": 4.36}
{"Compound": "O=C1CCCCC1=C1Sc2nc3ccc(S(=O)(=O)N4CCCC4)cc3nc2S1", "method": "MTT", "concentration": "3.125 µM", "time": "24 h", "endpoint": "viability", "result": "69.8%"}
